# The list is not random: actives were taken first. Their share in the collection is about 5.2%.
# PfM18AAP inh-1: blocks P. falciparum M18 aspartyl aminopeptidase. recombinant PfM18AAP, H-Glu-NHMec fluorogenic cleavage. inhibition, % at 7.35 µM. actives 1.2% (n = 290,000);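 active = inhibition above the campaign mean inhibition over all tested compounds plus 3 SD, cut at about 28% in these data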;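 also: 0% = plate median of test compound wells and 100% = 2 mM ZnCl2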
# NS3 helicase inh: blocks Hepatitis C virus NS3 helicase unwinding. NS3 helicase DNA unwinding, Cy5 molecular beacon fluorescence. inhibition, % at 10.9 µM. actives 0.56% (n = 290,000). AID 1800;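 active = inhibition above the mean of all tested compounds plus 3 SD, set per campaign, cut at about 35% in these data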;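 also: 0% = DMSO wells and 100% = thioflavine S control wells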
#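 System: NS3 helicase fragment of HCV / Schedule: 1 h at 25 °C / Control set: DMSO alone as 0% and 110 µM thioflavine S as 100% / Reagent: Cy5/quencher beacon DNA duplex and ATP to start / Technique: Cy5 fluorescence / Replication: singlicate / Evaluation: % inhibition of end-to-start signal ratio versus controls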
# core dimer inh: blocks dimerization of HCV core protein; inhibition, % at 5 µM; TR-FRET GST/Flag-core106 dimerization, 1536-well; actives 0.33% (n = 300,000);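 active = inhibition above the mean of all tested compounds plus 3 SD, set per screening campaign, cut at about 45% in these data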
#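 Assay system: GST-tagged and Flag-tagged HCV core protein residues 1-106 / Times: compound-protein-antibody incubation 4 h at 22.5 °C / Signal: time-resolved FRET, ex 340 nm, em 617 and 671 nm / Evaluation: % inhibition based on acceptor/donor emission ratio / Benchmarks: wells lacking GST-core106 and wells with excess unlabelled core106 / Repeats: singlicate, one well per compound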
# ZTA counter: counter-screen for EBNA-1 inhibitors: inhibitors of Epstein-Barr virus ZTA | inhibition, % at 11 µM | actives 0.15% (n = 320,000) | ZTA-DNA binding, fluorescence polarization; in the data active = inhibition above about 33%
# EBNA-1 inh: blocks EBNA-1 binding to DNA | inhibition, % at 14.8 µM | actives 0.34% (n = 300,000) | EBNA-1 DNA binding, fluorescence polarization; in the data active = inhibition above about 28%
# ALR inh: blocks human ALR sulfhydryl oxidase activity | purified ALR, DTT oxidation, H2O2 HRP-luminol luminescence | inhibition, % (no concentration beside the values) | actives 3.8% (n = 290,000) | AID 485317;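 active = mean replicate inhibition above about 79%, with every replicate also reaching it, limit read from the data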
# Target sequence (P55789 whole entry, looked up): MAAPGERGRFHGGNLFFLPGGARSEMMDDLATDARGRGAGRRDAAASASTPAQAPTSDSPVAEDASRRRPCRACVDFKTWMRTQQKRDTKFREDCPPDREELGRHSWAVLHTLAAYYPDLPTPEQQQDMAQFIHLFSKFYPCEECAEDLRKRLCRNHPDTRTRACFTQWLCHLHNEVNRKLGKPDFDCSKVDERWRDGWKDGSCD
# PfM18AAP inh-2: confirmation of Plasmodium falciparum M18 aspartyl aminopeptidase inhibitors | inhibition, % at 7.35 µM | AID 2170 | actives 28% (n = 2,400) | recombinant PfM18AAP, H-Glu-NHMec fluorogenic cleavage | shares compounds with PfM18AAP inh-1;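 active = mean inhibition over replicate wells above the hit cutoff set for the earlier primary screen, cut at about 29% in these data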;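 also: 0% = median of test compound wells and 100% = 2 mM ZnCl2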
# CTSL1 confirm: Cathepsin L (human) inhibition, confirmation. shares compounds with PfM18AAP inh-1. purified cathepsin L1, Z-Leu-Arg-MCA fluorescence. inhibition, % at 5.96 µM. 2,400 tested, under 10 active. AID 2178;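 active = average inhibition across replicates above the hit cutoff set in the earlier primary screen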;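 also: 0% = median of test compound wells and 100% = Z-Phe-Ala-diazomethylketone 1 µM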
# Target sequence (P07711 whole entry, looked up): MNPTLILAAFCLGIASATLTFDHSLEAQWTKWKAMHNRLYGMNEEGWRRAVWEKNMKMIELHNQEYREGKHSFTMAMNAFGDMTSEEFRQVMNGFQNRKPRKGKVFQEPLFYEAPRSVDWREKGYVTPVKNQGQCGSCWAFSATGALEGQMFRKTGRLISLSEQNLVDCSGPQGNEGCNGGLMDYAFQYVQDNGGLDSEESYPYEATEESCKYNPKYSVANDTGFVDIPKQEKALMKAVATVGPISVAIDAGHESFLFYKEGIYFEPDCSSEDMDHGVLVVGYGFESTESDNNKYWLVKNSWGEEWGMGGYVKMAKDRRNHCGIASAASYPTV
# * hit, by the source's call; ? = inconclusive; . = not tested or not shown.
SMILES,PfM18AAP inh-1,NS3 helicase inh,core dimer inh,ZTA counter,EBNA-1 inh,ALR inh,PfM18AAP inh-2,CTSL1 confirm
COc1ccc(C(=O)NCc2c(C)nn(Cc3ccccc3)c2C)cc1S(=O)(=O)N1CCOCC1,.,.,.,5,.,.,.,.
CCOc1ccccc1C(=O)N/N=C/c1coc2ccc(Cl)cc2c1=O,33*,0,.,.,.,?,-22,2
Cc1cc(NC(=O)CSc2nnc(-c3ccco3)o2)no1,47*,9,-4,6,-9,-3,-19,-2
OCCN1CCN(C(=S)c2ccc(Cl)cc2)CC1,43*,7,1,2,-4,1,8,5
S=c1[nH]c(-c2ccccc2)cn1/N=C/c1cccnc1,62*,9,-3,-4,5,.,57*,-4
CC(=O)C1=C(O)C(=O)N(c2ccc(O)cc2)C1c1ccccc1 (centres undefined),-13,6,1,2,-10,70,.,.
CCCOC(=O)Nc1ccc(S(=O)(=O)Nn2cnnc2)cc1,48*,1,2,-2,3,-6,51*,-4
O=C1CCCC/C1=C\Nc1ccc(C(=O)O)c(O)c1,33*,10,1,10,11,12,-19,2
CCOC(=O)c1cnc(SSc2ncc(C(=O)OCC)c(N)n2)nc1N,64*,8,-5,13,-1,27,44*,2
Fc1ccc(-n2c(-c3ccco3)n[nH]c2=S)cc1,16,17,.,.,.,65,.,.
CCN(Cc1ccncc1)C(=O)c1ccc(Br)o1,0,-3,-3,6,4,2,.,.
Cc1nccn1CCOc1ccc(Cl)cc1,-4,-8,-5,-2,-13,-1,.,.
Cc1cc(=O)[nH]c(SCC(=O)c2ccc(O)c(O)c2)n1,68*,16,-11,0,0,99*,59*,-4
CCOC(=O)c1oc2c(O)c(O)ccc2c(=O)c1-c1nncn1-c1ccccc1,46*,6,-22,11,-5,.,26,5
O=c1cc2c(=O)oc3cc(O)c(O)oc3c2c(O)c1O,59*,15,.,.,.,.,31*,-4
Cc1ccccc1C(=O)Nn1cnnc1,33*,-1,-6,3,-7,1,24,-4
O=C(Nc1c2c(nn1-c1ccc(F)cc1)CS(=O)(=O)C2)c1ccc2c(c1)OCO2,15,-3,-2,-15,3,-19,.,.
Cc1cc(Cl)c(C)c(S(=O)(=O)N2CCN(CC(=O)N3CCOCC3)CC2)c1Cl,.,.,.,4,.,1,.,.
O=C(NCc1ccccc1Cl)C1CCCN1C(=O)Nc1ccccc1 (centres undefined),0,26,-11,-21,-16,.,.,.
O=C(Cn1c(=O)n(-c2cccc(C(F)(F)F)c2)c(=O)c2sccc21)NCC1CCCO1 (centres undefined),-1,5,-2,6,0,.,.,.
COc1cc(CN2CCNC(=O)C2CC(=O)NC2CCCC2)cc(OC)c1 (centres undefined),1,-12,-5,-26,-20,-9,.,.
O=C(N/N=C/c1ccc(O)c(O)c1)c1ccc(CSc2cccc3cccnc23)cc1,57*,3,4,-8,10,.,49*,-5
CCN(CCCNC(=O)C1CCN(S(=O)(=O)c2c(C)[nH]c(=O)[nH]c2=O)CC1)c1cccc(C)c1,32*,1,0,11,-2,.,-23,-2
Cc1ccccc1NC(=O)CSc1nc2ccccc2c(=O)n1C,-9,-3,.,.,.,-8,.,.
COc1ccc(/C=C2\CN(Cc3ccccc3)C/C(=C\c3ccc(OC)c(O)c3)C2=O)cc1O,45*,-27,12,17,-1,.,3,-1
SMILES,PfM18AAP inh-1,NS3 helicase inh,core dimer inh,ZTA counter,EBNA-1 inh,ALR inh,PfM18AAP inh-2,CTSL1 confirm
S=c1[nH]nc(COc2ccccc2)n1/N=C/c1ccccc1Br,35*,18,4,6,2,-6,9,6
Cc1ccc2c(c1)N(CC(=O)NCc1cccnc1)C(=O)CO2,81*,-7,-2,-7,-1,-4,-57,1
COc1ccc(S(=O)(=O)Nc2ccc3c(c2)C(=O)N([C@H](C)CO)C[C@H](C)[C@@H](CN(C)C(=O)Nc2ccc(C(F)(F)F)cc2)O3)cc1,.,.,.,.,.,-9,.,.
Cc1nc2ccc(NS(=O)(=O)c3cccc([N+](=O)[O-])c3)cc2s1,.,.,.,.,.,-2,.,.
O=c1c2ccccc2c(/C=N/c2ncn[nH]2)c(O)n1Cc1ccccc1,54*,11,2,-8,-17,-7,-21,2
COc1ccc2[nH]cc(CCNC(=O)C3CCCO3)c2c1 (centres undefined),-8,-5,4,-10,0,-13,.,.
COc1ccc(C)cc1NC(=O)NNC(=O)c1ccoc1C,47*,9,-4,9,8,23,20,-1
CC(C)C[C@H](NC(=O)NCc1ccc(F)cc1)C(=O)O,-3,-3,0,17,4,-40,.,.
O=C(O)CCn1c2c(c3ccccc31)CCCC2,45*,10,-6,9,9,99*,-28,4
COc1ccc(-c2c(C(F)(F)F)nn(C)c2NC(C)=O)cc1,-5,-22,-2,12,4,-8,.,.
CCN(CC(=O)NCCCN1CCOCC1)S(=O)(=O)c1ccc(Cl)cc1,0,10,-9,-6,-5,0,.,.
CC(C)(C)OC(=O)N1CCC(c2cc(=O)n3[nH]cc(C(=O)Nc4ccc(F)c(Cl)c4)c3n2)CC1,5,25,5,5,-11,-2,.,.
CCN(CC)CCCN1CC(=O)N2[C@@H](Cc3c([nH]c4ccccc34)C2(C)C)C1=O,-4,3,-1,-6,-8,0,.,.
CC(Sc1ccc(S(=O)(=O)N2CCOCC2)cn1)c1ccccc1Cl (centres undefined),.,.,.,.,.,-8,.,.
CCN(CCCNC(=O)CCNC(=O)Cn1cnc2ccccc2c1=O)c1cccc(C)c1,53*,-6,-14,-22,-4,99*,-25,-2
COc1cccc(C2C(C(=O)c3cccs3)=C(O)C(=O)N2c2cc(C)on2)c1 (centres undefined),35*,12,-1,-8,11,-1,-36,2

# Source: PubChem BioAssay (several laboratories)
